The text below walks through data of ChEMBL document CHEMBL3091399, “Protease inhibitors from Microcystis aeruginosa bloom material collected from the Dalton Reservoir, Israel” (J Nat Prod, 2013).

The target in assay [1] is T1, Trypsin (Homo sapiens, UniProt P07477+P07478+P35030). Nature of the assay: Inhibition of trypsin (unknown origin) using benzoyl-L-arginine-p-nitroanilide hydrochloride as substrate preincubated for 5 mins before substrate addition measured after 30 mins. The format is protein assay. The method, boiled down:
(§1)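 Trypsin stock 1 mg/mL in 0.05 M Tris-HCl/100 mM NaCl/1 mM CaCl2, pH 7.5. Substrate in 1:9 DMSO/Tris buffer. Samples from 1 mg/mL DMSO stocks. Enzyme and sample are preincubated in buffer at 37 °C for 5 min. Substrate is then added and kinetics are read at 405 nm, 37 °C, for 30 min. Percent inhibition is taken against a DMSO vehicle control.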

For assay [2], the target named is T2, Prothrombin (Homo sapiens, UniProt P00734). Nature of the assay: Inhibition of thrombin (unknown origin) using z-Gly-Pro-Arg-4MbetaNA-acetate as substrate preincubated for 20 mins before substrate addition measured after 20 mins. The method, boiled down: (§2)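 Thrombin stock 0.5 mg/mL in 0.2 M Tris-HCl, pH 8. Substrate stock 0.5 mg/mL in water. Test samples from 1 mg/mL DMSO stocks. Enzyme and sample are preincubated in buffer at 25 °C for 20 min. Substrate is then added and kinetics are read at 405 nm, 25 °C, for 20 min. Percent inhibition is taken against a DMSO-only control.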

Assay [3] deals with T1, Trypsin. Nature of the assay: Inhibition of trypsin (unknown origin) using benzoyl-L-arginine-p-nitroanilide hydrochloride as substrate preincubated at 45.5 uM for 5 mins before substrate addition measured after 30 mins. The format is protein assay. The method, boiled down: as §1
Assay [4] deals with T2, Prothrombin. Nature of the assay: Inhibition of thrombin (unknown origin) using z-Gly-Pro-Arg-4MbetaNA-acetate as substrate preincubated at 45.5 uM for 20 mins before substrate addition measured after 20 mins. The method, boiled down: as §2

Calls of active or inactive are those of the source. The rule behind the calls is not given here. *1 amine or outer side, *2 acyl side, *3 side chain or, on linkers, in order; H or OH if unused. Where a SMILES comes first, the peptide text is derived from it. Bridges are numbered along the chain shown (N, C = ends). [ ]: non-standard residue; d: D form. hTyr = N[C@@H](CCc1ccc(O)cc1)C(=O)O; NMeA = CN[C@@H](C)C(=O)O; CO = O=C([*:1])[*:2]

Turning to `N=C(N)NCCCCNC(=O)[C@@H]1C[C@@H]2CC[C@@H](O)C[C@@H]2N1C(=O)[C@H](Cc1ccccc1)NC(=O)[C@@H](O)Cc1ccc(O)c(Cl)c1`, the results for the IC50 against Trypsin [1] and at Prothrombin [2] were 30.8 µM and 15.5 µM, respectively.

For the molecule `NC(=O)[C@@H]1C[C@@H]2CC[C@H](O)C[C@@H]2N1C(=O)[C@@H](Cc1ccc(O)cc1)NC(=O)[C@H](O)Cc1ccc(O)cc1`, the inhibition entry at Trypsin [3] and at Prothrombin [4] was “inactive” in each case.

Take `CC[C@H](C)[C@@H]1NC(=O)[C@H](Cc2ccccc2)N(C)C(=O)[C@H]([C@@H](C)CC)N2C(=O)[C@H](CC[C@H]2O)NC(=O)[C@H](CCCNC(=N)N)NC(=O)[C@@H](NC(=O)[C@H](O)COS(=O)(=O)O)[C@@H](C)OC1=O`: the inhibition entry on Trypsin [1] was “Active”.

As to `NC(=O)[C@@H]1C[C@@H]2CC[C@H](O)C[C@@H]2N1C(=O)[C@@H](Cc1ccccc1)NC(=O)[C@H](O)Cc1ccc(O)cc1`, the inhibition result at Trypsin [3] and at Prothrombin [4] was “inactive” throughout.

`N=C(N)NCCCCNC(=O)[C@@H]1C[C@@H]2CC[C@@H](O)C[C@@H]2N1C(=O)[C@H](Cc1ccccc1)NC(=O)[C@H](O)Cc1ccc(O)c(Cl)c1` came in with an IC50 against Trypsin [1] of 19 µM. Further, the inhibition entry at Prothrombin [4] was “inactive”.

For `CC[C@H](C)[C@@H]1NC(=O)[C@H](Cc2ccccc2)N(C)C(=O)[C@H]([C@@H](C)CC)N2C(=O)[C@H](CC[C@H]2OC)NC(=O)[C@H](CCCNC(=N)N)NC(=O)[C@@H](NC(=O)[C@H](O)COS(=O)(=O)O)[C@@H](C)OC1=O`, at Trypsin [1], the inhibition entry was “Active”.

For `CC(C)C[C@@H](NC(=O)[C@H](O)Cc1ccc(O)c(Cl)c1)C(=O)N1[C@H](C(=O)NCCCCNC(=N)N)C[C@@H]2CC[C@@H](OS(=O)(=O)O)C[C@@H]21`, the IC50 on Trypsin [1] is 9.5 µM. The inhibition entry at Prothrombin [4] is “inactive”.

As to `CC[C@H](C)[C@@H]1NC(=O)[C@H](Cc2ccccc2)N(C)C(=O)[C@H]([C@@H](C)CC)N2C(=O)[C@H](CC[C@H]2OC)NC(=O)[C@H](CCCNC(=N)N)NC(=O)[C@@H](NC(=O)[C@@H](COS(=O)(=O)O)OS(=O)(=O)O)[C@@H](C)OC1=O`, the inhibition entry on Trypsin [1] was “Active”.

At Trypsin [1], `CC(C)C[C@@H](NC(=O)[C@H](O)Cc1cc(Cl)c(O)c(Cl)c1)C(=O)N1[C@H](C(=O)NCCCCNC(=N)N)C[C@@H]2CC[C@@H](OS(=O)(=O)O)C[C@@H]21` registered an IC50 of 7.3 µM. For the same molecule, the inhibition result on Prothrombin [4] was “inactive”.

With `C=C(C)C(O)CC/C(C)=C/CN(CCCC(C(=O)[O-])[N+](C)(C)C)C(=N)N` (stereo not given), the inhibition entry on Trypsin [3] and at Prothrombin [4] was “inactive” in each case.

On to `CC[C@H](C)[C@@H]1NC(=O)[C@H](Cc2ccccc2)N(C)C(=O)[C@H]([C@@H](C)CC)N2C(=O)[C@H](CC[C@H]2O)NC(=O)[C@H](CCCNC(=N)N)NC(=O)[C@@H](NC(=O)[C@@H](COS(=O)(=O)O)OS(=O)(=O)O)[C@@H](C)OC1=O`, for which, at Trypsin [1], the inhibition result is “Active”.

With `CC[C@H](C)[C@@H]1NC(=O)[C@H](NC(=O)N[C@@H](CCCNC(=N)N)C(=O)O)CCCCNC(=O)[C@H](Cc2ccccc2)NC(=O)[C@H](C)N(C)C(=O)[C@H](CCc2ccc(O)cc2)NC1=O` ({Arg-CO}-[dK]I[hTyr][NMeA]F; lactam 1-C), the inhibition result at Trypsin [3] and at Prothrombin [4] was “inactive” in each case.

For orientation: IC50 means the concentration at which inhibition is half-maximal. Read a low IC50 as greater potency in that assay.
